{"source": "PubChem BioAssay AID504383", "about": "(The Scripps Research Institute Molecular Screening Center, 2011)", "note": "Several values for one entry are separate records, joined by “and”; a condition that tells them apart may be missing. Equal values may be shown once. The campaign covered roughly 2,500 compounds. About 1,200 (48%) were called active. So high a share suggests a set chosen from earlier hits. The list shows a part of the results. Unmarked numbers belong to inactive results.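 The calls were made as follows: active = mean activation above the low control average plus 3 SD, as set in the primary screen (cut at about 12% in these data); inactive = the rest.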"}
{"biological_target": "Troponin I, cardiac muscle (Homo sapiens) + Troponin T, cardiac muscle (Homo sapiens) + Troponin C, slow skeletal and cardiac muscles (Homo sapiens) (UniProt P19429+P45379+P63316)", "assay": "calcium sensitizers of cardiac thin filaments – biochemical, IANBD-TnC fluorescence, triplicate, confirmation (AID 504383);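 also: 0% = DMSO at 0.472 mM calcium and 100% = DMSO at 2.9 mM calcium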", "conditions": "IANBD-labeled cardiac RTF, Ca2+ sensitivity fluorescence, at 7.2 µM, hits give high values, tested at EC20 calcium, 0.472 mM", "how_it_was_run": "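Test system: labelled regulated thin filament protein complex. Dosing: single nominal compound dose of 7.2 µM. Benchmarks: EC20 and EC100 calcium wells. Read-out basis: fluorescence gain scaled between EC20 and EC100 calcium controls. Probe or stimulus: submaximal calcium at 0.472 mM (EC20). Technique: fluorescence. Times: 15 min compound exposure, 25 °C.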"}
{"smiles": "CCOC(=O)c1ccccc1C(=O)OCC", "activation": "4170% (active)"}
{"smiles": "O=C(O)C1=CC2c3ccccc3C1c1ccccc12", "activation": "11.7% (active)"}
{"smiles": "CC(C)C[C@H]1C(=O)N2CCC[C@H]2[C@]2(O)O[C@](NC(=O)[C@@H]3C=C4c5cccc6[nH]cc(c56)C[C@H]4N(C)C3)(C(C)C)C(=O)N12", "activation": "8.78%"}
{"smiles": "Cc1ccc(C)c(Cn2c(C(=O)O)c(C=O)c3ccccc32)c1", "activation": "4.27%"}
{"smiles": "COc1ccc(N=Nc2c(O)[nH]c(=S)[nH]c2=O)cc1", "activation": "6.09%"}
{"smiles": "CC(C)c1ccc(N2C(=O)NC(=O)/C(=C/C=C/c3ccco3)C2=O)cc1", "activation": "7.28%"}
{"smiles": "O=[N+]([O-])c1ccc(N2CCCC2)c2ncccc12", "activation": "38.3% (active)"}
{"smiles": "C[C@]12CCC3C(CC[C@H]4C[C@@H](O)[C@H](O)C[C@]34C)C1CC[C@@H]2O", "note": "(some centres undefined)", "activation": "24.5% (active)"}
{"smiles": "COC(=O)C1=C(c2cccc(C#N)c2)C[C@@H]2CC[C@H]1N2C(=O)N1CCOCC1", "activation": "14.3% (active)"}
{"smiles": "CN1CCC2(CC1)C(C#N)=C(N)NC(S)=C2C#N", "activation": "6.17% and 11.4%"}
{"smiles": "C[C@]12CCC(=O)C=C1CC[C@@H]1[C@@H]2CC[C@]2(C)C(=O)CC[C@@H]12", "activation": "-0.04%"}
{"smiles": "CN1CCN(Cc2cn(C)c3ccccc23)CC1CCO", "note": "(centres undefined)", "activation": "40.5% (active)"}
{"smiles": "Cc1cc2c(C(F)(F)F)cc(=O)oc2c2c1NCCC2", "activation": "79.4% (active)"}
{"smiles": "CCC1(C)OC(c2ccccc2)=C/C(=C/C=C2C(=O)NC(=O)NC2=O)O1", "note": "(centres undefined)", "activation": "32.1% (active)"}
{"smiles": "Cc1cc(Cl)nc(N)n1", "activation": "96.2% (active)"}
{"smiles": "Nc1c2c(nc3ccccc13)CCN(Cc1ccccc1)C2", "activation": "87.8% (active)"}
{"smiles": "C=Cn1ccnc1P(=S)(c1nccn1C=C)c1nccn1C=C", "activation": "23.4% (active)"}
{"smiles": "O=C1NC(=S)SC1=Cc1ccc(N(CCCl)CCCl)cc1", "activation": "0.25%"}
{"smiles": "C#C[C@]1(O)CC[C@H]2[C@@H]3CCC4=Cc5nc6nc7ccccc7n6cc5C[C@]4(C)[C@H]3CC[C@@]21C", "activation": "6.44%"}
{"smiles": "CCN1C[C@]2(CO)CC[C@H](OC)[C@@]34C5C[C@H]6[C@H](OC)C5[C@](O)(C[C@H]6OC)[C@@H](C(OC)C23)[C@@H]14", "note": "(some centres undefined)", "activation": "15.5% (active)"}
{"smiles": "O=[N+]([O-])c1ccc(N2CCCCCC2)c2nonc12", "activation": "31.9% (active)"}
{"smiles": "CCOP(=O)(Cc1cc(C#N)oc1C)OCC", "activation": "7.87%"}
{"smiles": "Nc1ccc2nonc2c1[N+](=O)[O-]", "activation": "6.77%"}
{"smiles": "CCOC(=O)C1CCCN(c2ccc([N+](=O)[O-])c3nonc23)C1", "note": "(centres undefined)", "activation": "16.5% [scaled from EC20 to saturating calcium] (active)"}
{"smiles": "CCOCCCn1c(N)c(C(=O)Nc2sc3c(c2C(=O)OC)CCCC3)c2nc3ccccc3nc21", "activation": "12.7% (active)"}
{"smiles": "CCOC(=O)c1cc(CC)sc1/N=C/c1c(O)[nH]c(=S)[nH]c1=O", "activation": "8.76%"}
{"smiles": "CCN(CC)C(=O)c1ccc(NC(=O)COc2ccc([N+](=O)[O-])cc2Cl)cc1", "activation": "4.48%"}
{"smiles": "O=c1cc(C(F)(F)F)c2cc3c4c(c2o1)CCCN4CCC3", "activation": "67.7% (active)"}
{"smiles": "COC(=O)[C@H]1C[C@@H]1[C@H](NP(=O)(c1ccccc1)c1ccccc1)c1ccccc1", "activation": "-0.05%"}
{"smiles": "CC(C)n1c(=O)c(C=Nc2cccc([N+](=O)[O-])c2)c(O)n(CCc2ccccc2)c1=O", "activation": "19.7% (active)"}
{"smiles": "CC1(C)OC(c2ccccc2)=C/C(=C/C=C2C(=O)NC(=O)NC2=O)O1", "activation": "6.59%"}
{"smiles": "CN1CCN(c2ccc3c(c2)S(=O)(=O)c2ccccc2C3=O)CC1", "activation": "2.45%"}
{"smiles": "CN1/C(=C\\C=C2C(=O)NC(=O)NC2=O)C(C)(C)c2ccccc21", "activation": "9.74%"}
{"smiles": "CN(C)P(=O)(CCl)Nc1ccccc1", "note": "(centres undefined)", "activation": "38.8% (active)"}
